Reference: article PMC7445463 (Diabetologia, 2020)
Ends that are not written are not given here.

Experiments:
[1] = 48-week tofogliflozin vs glimepiride trial in T2D with NAFLD; format: in vivo, human; conditions: after 48 weeks; for AST: baseline 55.4 ± 41.8 / 49.7 ± 46.8; for ALT: baseline 72.2 ± 60.5 / 76.4 ± 77.8; for body weight: baseline 78.7 ± 17.7 / 81.3 ± 19.2; for HbA1c: baseline tofogliflozin 8.0 ± 0.5, glimepiride 8.4 ± 0.9
[2] = CDHFD-induced NASH and fibrosis mice; format: in vivo, mouse
[3] = 12 week L-carnitine treatment in type 2 diabetes patients; format: in vivo, human; conditions: after 12 weeks
In short: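 32 patients with type 2 diabetes treated with L-carnitine for 12 weeks, with plasma free carnitine checked for compliance. Two-step hyperinsulinemic-euglycemic clamp (10 then 40 mU/m2/min) with D-[6,6-2H2]-glucose tracer gave hepatic (EGP suppression) and peripheral sensitivity. Vastus lateralis acetylcarnitine by T1-edited long-TE (350 ms) 1H-MRS at rest and after 30 min cycling at 70% Wmax. IHL by 1H-MRS. All measured before and after.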

[4] = Nasal vs injectable glucagon, insulin-induced hypoglycaemia; format: in vivo, human
SD rat islets = test: Perifusion of rat islets, GSIS; format: cell-based; conditions: for potentiation of GSIS at low concentrations: 10-100 pM
[5] = EXSCEL post-hoc analysis, eGFR slope and UACR; format: in vivo, human
[6] = test system: patients with type 2 diabetes; test: Network meta-analysis of antidiabetic medications on blood pressure; parameters: species or system human; conditions: network meta-analysis
[7] = test system: mouse hypothalamic (mHypoA) and human (SH-SY5Y) neuronal cells; test: Resistin overexposure of neuronal cells; format: cell-based; conditions: for resistin-dependent neuronal inflammation and IR: pharmacological inhibition
[8] = test system: obese men without diabetes; test: FLT-PET/MRI and pancreatic enzymes during liraglutide; format: in vivo, human
[9] = DIO-NASH biopsy-confirmed mouse model; format: in vivo
In short: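 Male C57BL/6JRj mice fed AMLN diet (40% fat with trans-fat, 20% fructose, 2% cholesterol) for 33 weeks, then liver-biopsied. Only mice with steatosis score ≥2 and fibrosis stage ≥F1 were stratified into groups (n=12-13). Groups received vehicle or test compound at 10 or 30 mg/kg for a further 12 weeks.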

[10] = 6-day s.c. GIP infusion crossover study, T1D; format: in vivo, human
[11] = test system: obese T2DM and lean subjects; test: GIP infusion, tissue blood flow; format: in vivo, human
[12] = test system: isolated diabetic mouse hearts; test: Langendorff-perfused db/db hearts, stable isotope analysis; conditions: 10 μM Cariporide
[13] = Insulin icodec vs IGlar U100 26-week phase 2 trial; format: in vivo, human
In short: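 Randomized, double-blind, double-dummy, treat-to-target phase 2 trial lasting 26 weeks. Participants were insulin-naïve adults with T2D and HbA1c 7.0-9.5% on metformin ± DPP4i, randomized 1:1 (n=247). Starting doses were 70 U once weekly or 10 U once daily, titrated weekly to a pre-breakfast SMBG target of 3.9-6.0 mmol/L. The primary endpoint was HbA1c change from baseline to week 26; FPG and mean weekly dose over the last two weeks were secondary.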

[14] = resistin overexposure, neuronal cells

CCC1=C(C)CN(C(=O)NCCc2ccc(S(=O)(=O)NC(=O)N[C@H]3CC[C@H](C)CC3)cc2)C1=O [glimepiride]
AST [1]: 52.3 ± 37.6 IU/L
ALT [1]: 78.9 ± 68.7 IU/L
body weight [1]: 81.9 ± 21.1 kg
HbA1c [1]: 7.5 ± 0.6%

O=C(O)c1ccnc(N2CC(O)(c3ccc(OCc4c(-c5c(Cl)cccc5Cl)noc4C4CC4)cc3Cl)C2)c1 [CIL, Cilofexor]
hepatic TG vs vehicle ([2]; CDHFD 14 weeks, treatment last 6 weeks): 2.6%
collagen-1α1 gene expression vs vehicle ([2]; mouse, in vivo): -37.5%
hepatic F4/80 gene expression vs vehicle ([2]; mouse, in vivo): -1.6%
hepatic IL-1β gene expression vs vehicle ([2]; mouse, in vivo): -37.5%
hepatic TBARS vs vehicle ([2]; mouse, in vivo): 11.0%
hepatic hydroxyproline vs vehicle ([2]; mouse, in vivo): -13.7%

C[N+](C)(C)C[C@H](O)CC(=O)[O-] [carnitine, L-carnitine]
resting skeletal muscle acetylcarnitine ([3]; before 1.18±0.13): 1.54±0.17 mmol/kgww
post-exercise skeletal muscle acetylcarnitine ([3]; before 3.70±0.22): 4.53±0.30 mmol/kgww
plasma glucose ([3]; before 8.1±0.3): 7.7 ± 0.3 mmol/L
ΔRd (peripheral insulin sensitivity) ([3]; before 10.53±1.85): 13.83 ± 2.02 µmol/kg/min
intrahepatic lipid content (IHL) ([3]; before 14.7±2.6): 12.8±2.2%
EGP suppression (hepatic insulin sensitivity) ([3]; before 31.9 ±2.9): 39.9±3.2%

glucagon [injectable glucagon]
geometric least square mean maximal blood glucose (BGMAX) ([4]; in vivo): 11.4 mmol/L
headache ([4]; in vivo): 5.8%
mean time to treatment success ([4]; in vivo): 10.4 min
nausea ([4]; in vivo): 28.8%
vomiting ([4]; in vivo): 11.5%
patients achieving treatment success ([4]; within 15 minutes, T1D or T2D): 97.0%

glucagon-like peptide-1 (HAEGTFTSDVSSYLEGQAAKEFIAWLVKGR; ends and bridges not checked; UniProt P01275 98-127, looked up) [GLP-1]
potentiation of GSIS at low concentrations (SD rat islets): no such effect

once-weekly exenatide [EQW]
reduction of UACR vs placebo ([5]; baseline UACR>30 mg/g): 28.2%
reduction of UACR vs placebo ([5]; baseline UACR>100 mg): 22.5%
eGFR slope vs placebo ([5]; baseline UACR>100mg/g, 95% CI 0.24-1.34): +0.79 mL/min/1.73m2/year
reduction of UACR vs placebo ([5]; baseline UACR>200 mg): 34.5%
eGFR slope vs placebo ([5]; baseline UACR>200mg/g, 95% CI 0.57-2.06): +1.32 mL/min/1.73m2/year

CCOc1ccc(Cc2cc([C@@H]3O[C@H](CO)[C@@H](O)[C@H](O)[C@H]3O)ccc2Cl)cc1 [dapagliflozin]
diastolic blood pressure, mean difference versus placebo [6]: -1.48 mmHg
increase in hepatic lipid content (HCL) (CON-D and T2DM-D, non-significant): 20%
decrease in hepatic glycogen (T2DM-D, T2DM-P -6±0.02): -10±0.02%
glycogenolysis (both groups): no impact
EGP higher following administration (single dose 10mg): 25%

CCOC(=O)C1=CCCC[C@H]1S(=O)(=O)Nc1ccc(F)cc1Cl [TAK-242]
resistin-dependent neuronal inflammation and IR [7]: prevents

CCCCCCCCCCCCCCCC(=O)N[C@@H](CCC(=O)NCCCC[C@H](NC(=O)[C@H](C)NC(=O)[C@H](C)NC(=O)[C@H](CCC(N)=O)NC(=O)CNC(=O)[C@H](CCC(=O)O)NC(=O)[C@H](CC(C)C)NC(=O)[C@H](Cc1ccc(O)cc1)NC(=O)[C@H](CO)NC(=O)[C@H](CO)NC(=O)[C@@H](NC(=O)[C@H](CC(=O)O)NC(=O)[C@H](CO)NC(=O)[C@@H](NC(=O)[C@H](Cc1ccccc1)NC(=O)[C@@H](NC(=O)CNC(=O)[C@H](CCC(=O)O)NC(=O)[C@H](C)NC(=O)[C@@H](N)Cc1cnc[nH]1)[C@@H](C)O)[C@@H](C)O)C(C)C)C(=O)N[C@@H](CCC(=O)O)C(=O)N[C@@H](Cc1ccccc1)C(=O)N[C@H](C(=O)N[C@@H](C)C(=O)N[C@@H](Cc1c[nH]c2ccccc12)C(=O)N[C@@H](CC(C)C)C(=O)N[C@H](C(=O)N[C@@H](CCCNC(=N)N)C(=O)NCC(=O)N[C@@H](CCCNC(=N)N)C(=O)NCC(=O)O)C(C)C)[C@@H](C)CC)C(=O)O [Liraglutide]
change in mean FLT-uptake in pancreatic tissue ([8]; after four weeks): +0.08
change in pancreatic volume ([8]; baseline to six weeks, MRI): +0.2 cm^3
change in maximum FLT-uptake ([8]; titration period): +0.3

CCc1ccc(Cc2ccc3c(c2)[C@]2(OC3)O[C@H](CO)[C@@H](O)[C@H](O)[C@H]2O)cc1 [tofogliflozin]
stage score ([1]; baseline 1.6 ± 1.1): 1.1 ± 1.3
grade score ([1]; baseline 1.7 ± 0.9): 0.9 ± 0.8
AST [1]: 27.2 ± 22.4 IU/L
ALT [1]: 33.1 ± 31.5 IU/L
body weight [1]: 73.3 ± 18.3 kg
HbA1c [1]: 6.9 ± 1.2%
steatosis score ([1]; tofogliflozin baseline 2.0 ± 0.7): 1.2 ± 0.4

Cc1ccc([C@@H]2O[C@H](CO)[C@@H](O)[C@H](O)[C@H]2O)cc1Cc1ccc(-c2ccc(F)cc2)s1 [canagliflozin]
diastolic blood pressure, mean difference versus placebo [6]: -1.42 mmHg

O=S(=O)(Nc1cc(Cl)c(Oc2cnc3ccccc3c2)c(Cl)c1)c1ccc(Cl)cc1Cl [CHS-131]
lower plasma aspartate transaminase ([9]; high dose): 29%
lower total cholesterol ([9]; high dose): 20%
increase of plasma adiponectin ([9]; high dose 30 mg/kg): 137%
lower plasma alanine transaminase ([9]; high dose 30 mg/kg, 12 weeks): 37%
increase of plasma adiponectin ([9]; low dose 10 mg/kg): 114%
Galectin-3 ([9]; trend): -18%
hydroxyproline ([9]; trend): -28%

CC[C@H](C)[C@H](NC(=O)[C@H](CO)NC(=O)[C@H](Cc1ccc(O)cc1)NC(=O)[C@H](CC(=O)O)NC(=O)[C@H](CO)NC(=O)[C@@H](NC(=O)[C@H](Cc1ccccc1)NC(=O)[C@@H](NC(=O)CNC(=O)[C@H](CCC(=O)O)NC(=O)[C@H](C)NC(=O)[C@@H](N)Cc1ccc(O)cc1)[C@@H](C)O)[C@@H](C)CC)C(=O)N[C@@H](C)C(=O)N[C@@H](CCSC)C(=O)N[C@@H](CC(=O)O)C(=O)N[C@@H](CCCCN)C(=O)N[C@H](C(=O)N[C@@H](Cc1c[nH]cn1)C(=O)N[C@@H](CCC(N)=O)C(=O)N[C@@H](CCC(N)=O)C(=O)N[C@@H](CC(=O)O)C(=O)N[C@@H](Cc1ccccc1)C(=O)N[C@H](C(=O)N[C@@H](CC(N)=O)C(=O)N[C@@H](Cc1c[nH]c2ccccc12)C(=O)N[C@@H](CC(C)C)C(=O)N[C@@H](CC(C)C)C(=O)N[C@@H](C)C(=O)N[C@@H](CCC(N)=O)C(=O)N[C@@H](CCCCN)C(=O)NCC(=O)N[C@@H](CCCCN)C(=O)N[C@@H](CCCCN)C(=O)N[C@@H](CC(N)=O)C(=O)N[C@@H](CC(=O)O)C(=O)N[C@@H](Cc1c[nH]c2ccccc12)C(=O)N[C@@H](CCCCN)C(=O)N[C@@H](Cc1c[nH]cn1)C(=O)N[C@@H](CC(N)=O)C(=O)N[C@H](C(=O)N[C@H](C(=O)N[C@@H](CCC(N)=O)C(=O)O)[C@@H](C)O)[C@@H](C)CC)C(C)C)[C@@H](C)CC [GIP]
potentiation of GSIS at low concentrations (SD rat islets): potentiated GSIS
increase of daytime time in range (3.9-[…]) vs placebo ([10]; 6 pmol/kg/min s.c., 6 days, mean ± SEM): 160 ± 74 min/day
decrease of 24-hour diastolic blood pressure ([10]; in vivo): 3.1 ± 1.3 mmHg
decrease of 24-hour systolic blood pressure ([10]; in vivo): 5.8 ± 2.6 mmHg
SAT blood flow increase from baseline ([11]; GIP infusion, operated subjects): 143%
VAT blood flow increase from baseline ([11]; GIP-infusion, control): 234%
SAT blood flow increase from baseline ([11]; GIP-infusion, controls): 385%
SAT blood flow increase from baseline ([11]; GIP-infusion, obese): 119%
VAT blood flow increase from baseline ([11]; GIP-infusion, obese): 105%

CC(C)c1ccc(C(=O)NC(=N)N)cc1S(C)(=O)=O [Cariporide]
Empa effects on lactate labeling and G6P [12]: mitigated

CCCCCCC(=O)CCCCCC/C=C/C[C@@H](O)[C@H](O)[C@@](N)(CO)C(=O)O [myriocin]
resistin-dependent neuronal inflammation and IR [7]: prevents

insulin glargine U100 [IGlar U100]
estimated mean HbA1c at week 26 ([13]; baseline 8.1 icodec, 8.0 IGlar U100): 6.9%
estimated mean FPG at week 26 ([13]; in vivo): 7.05 mmol/L
estimated mean weekly insulin dose, last two weeks ([13]; in vivo): 284 U/week
level 2 and 3 hypoglycaemia ([13]; on-treatment period): 46 events per 100 patient years of exposure
estimated mean change in HbA1c from baseline ([13]; week 26): -1.15 %-points

GIP(3-30)
insulin secretion in response to glucose alone (SD rat islets; receptor antagonists): not reduced

B1: resistin: "circulating factors originated from adipose tissue and immune cells"; "a key mediator linking obesity to IR" (protein, UniProt Q9HD89 19-108, looked up)
Resistin: KTLCSMEEAINERIQEVAGSLIFRAISSIGLECQSVTSRGDLATCPRGFAVTGCTCGSACGSWDVRAETTCHCQCAGMDWTGARCCRVQP
increased expression of IL6 [7, 14]: 89.93%
inhibition of insulin-dependent phosphorylation of Akt [7, 14]: 40.6%
